Converted amounts (≈) assume the structure as drawn.
Experiments:
Haemophilus influenzae = assay: Antimicrobial activity against Haemophilus influenzae by broth microdilution/CLSI method; type: functional
DNA gyrase subunit B = DNA gyrase subunit B (Staphylococcus aureus, UniProt P0A0K8); assay: Inhibition of ATPase activity of Staphylococcus aureus GyrB
Procedure, shortened: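 IC50 was determined against S. aureus GyrB in the routine screening assay. The enzyme concentration limits resolution below 10 nM.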

Streptococcus pneumoniae = assay: Antibacterial activity against Streptococcus pneumoniae by broth microdilution/CLSI method; type: functional
Streptococcus pyogenes = assay: Antimicrobial activity against Streptococcus pyogenes by broth microdilution/CLSI method; type: functional
Staphylococcus aureus [1] = assay: Antimicrobial activity against methicillin-sensitive Staphylococcus aureus by broth microdilution/CLSI method; type: functional
Staphylococcus aureus [2] = assay: Antimicrobial activity against methicillin, quinolone-resistant Staphylococcus aureus by broth microdilution/CLSI method; type: functional
Moraxella catarrhalis = assay: Antimicrobial activity against Moraxella catarrhalis by broth microdilution/CLSI method; type: functional
Escherichia coli [3] = assay: Antimicrobial activity against wild-type Escherichia coli Eco523 by broth microdilution/CLSI method; type: functional
Escherichia coli [4] = assay: Antimicrobial activity against Escherichia coli tolC- by broth microdilution/CLSI method; type: functional
[5] = Octanol-phosphate buffer distribution coefficient, log D of the compound at pH 7.4 by shake flask method; type: physicochemical
[6] = Percentage unbound in human plasma; type: ADME, cell-free
[7] = Solubility of the compound; type: physicochemical
[8] = Ratio of MIC for methicillin, quinolone-resistant Staphylococcus aureus to fraction unbound in human plasma; type: ADME
[9] = Clearance in rat at 10 mg/kg, iv; type: ADME, organism-based; parameters: dose 10 mg/kg, route intravenous; settings: in vivo
[10] = Dissociation constant, pKa of the compound; type: physicochemical
[11] = Percentage unbound in mouse plasma; type: ADME, cell-free
[12] = Percentage unbound in rat plasma; type: ADME, cell-free
[13] = Percentage unbound in dog plasma; type: ADME, cell-free, Canis lupus familiaris
[14] = Bioavailability in dog at 10 mg/kg, iv; type: ADME, organism-based, Canis lupus familiaris; settings: plasma
[15] = Clearance in dog at 10 mg/kg, iv; type: ADME, organism-based, Canis lupus familiaris; parameters: dose 10 mg/kg, route intravenous; settings: plasma
Staphylococcus aureus [16] = assay: Antibacterial activity against methicillin-sensitive Staphylococcus aureus ARC516 infected in neutropenic CD1 mouse thigh model assessed as decrease in bacterial viable counts at 30 mg/kg, ip q24; type: functional; settings: route intraperitoneal
[17] = AUC in methicillin-sensitive Staphylococcus aureus ARC516 infected in neutropenic CD1 mouse thigh model at 30 mg/kg, ip q24; type: ADME, organism-based; parameters: dose 30 mg/kg, route intraperitoneal; settings: in vivo
Mus musculus = assay: fAUC in methicillin-sensitive Staphylococcus aureus ARC516 infected in neutropenic CD1 mouse thigh model at 30 mg/kg, ip q24; type: ADME, organism-based; parameters: dose 30 mg/kg, route intraperitoneal; settings: in vivo
Staphylococcus aureus [18] = assay: Antibacterial activity against methicillin-sensitive Staphylococcus aureus ARC516 infected in ip dosed neutropenic CD1 mouse thigh model assessed as decrease in bacterial viable counts treated for q24; type: functional; settings: ARC516, Thigh muscle
[19] = target: T1, ATP-binding cassette sub-family C member 2 (Homo sapiens, UniProt Q92887); assay: Stimulation of ATPase activity of human MRP2 assessed as inorganic phosphate
[20] = target: T1, ATP-binding cassette sub-family C member 2; assay: Inhibition of ATPase activity of human MRP2 assessed as inorganic phosphate
[21] = target: T2, ATP-binding cassette sub-family C member 2 (Rattus norvegicus, UniProt Q63120); assay: Stimulation of ATPase activity of rat Mrp2 assessed as inorganic phosphate
[22] = target: T2, ATP-binding cassette sub-family C member 2; assay: Inhibition of ATPase activity of rat Mrp2 assessed as inorganic phosphate
[23] = Bioavailability in CD1 mouse at 10 mg/kg, […]; type: ADME, organism-based; settings: in vivo
[24] = Clearance in CD1 mouse at 10 mg/kg, iv; type: ADME, organism-based; parameters: dose 10 mg/kg, route intravenous; settings: in vivo
[25] = Bioavailability in Wistar rat at 10 mg/kg, […]; type: ADME, organism-based; settings: in vivo
[26] = Clearance in Wistar rat at 10 mg/kg, iv; type: ADME, organism-based; parameters: dose 10 mg/kg, route intravenous; settings: in vivo
[27] = Clearance in TR-negative Wistar rat at 10 mg/kg, iv; type: ADME, organism-based; parameters: dose 10 mg/kg, route intravenous; settings: in vivo
[28] = Haemophilus influenzae, read-out: MIC
[29] = Streptococcus pneumoniae, read-out: MIC
[30] = Staphylococcus aureus, read-out: MIC
[31] = Moraxella catarrhalis, read-out: MIC
[32] = Escherichia coli, Eco523, read-out: MIC
[33] = Escherichia coli, read-out: MIC

Chain of DNA gyrase subunit B (P0A0K8 whole entry): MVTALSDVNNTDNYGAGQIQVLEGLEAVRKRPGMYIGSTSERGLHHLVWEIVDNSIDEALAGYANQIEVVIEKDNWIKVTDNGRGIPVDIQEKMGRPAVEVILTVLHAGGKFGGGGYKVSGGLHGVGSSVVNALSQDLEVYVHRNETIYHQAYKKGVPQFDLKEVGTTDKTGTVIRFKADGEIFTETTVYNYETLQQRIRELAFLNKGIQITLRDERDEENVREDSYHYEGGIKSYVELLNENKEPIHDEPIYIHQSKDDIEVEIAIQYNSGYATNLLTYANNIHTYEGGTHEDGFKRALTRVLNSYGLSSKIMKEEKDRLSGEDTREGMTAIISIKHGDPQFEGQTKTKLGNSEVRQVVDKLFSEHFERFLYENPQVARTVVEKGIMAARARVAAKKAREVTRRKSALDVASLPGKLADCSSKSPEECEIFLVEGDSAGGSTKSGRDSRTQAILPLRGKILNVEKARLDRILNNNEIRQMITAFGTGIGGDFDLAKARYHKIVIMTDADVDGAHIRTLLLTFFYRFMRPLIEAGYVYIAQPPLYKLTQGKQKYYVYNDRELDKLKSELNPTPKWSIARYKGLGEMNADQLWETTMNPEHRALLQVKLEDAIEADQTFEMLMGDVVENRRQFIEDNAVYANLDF
T1 sequence (Q92887 whole entry): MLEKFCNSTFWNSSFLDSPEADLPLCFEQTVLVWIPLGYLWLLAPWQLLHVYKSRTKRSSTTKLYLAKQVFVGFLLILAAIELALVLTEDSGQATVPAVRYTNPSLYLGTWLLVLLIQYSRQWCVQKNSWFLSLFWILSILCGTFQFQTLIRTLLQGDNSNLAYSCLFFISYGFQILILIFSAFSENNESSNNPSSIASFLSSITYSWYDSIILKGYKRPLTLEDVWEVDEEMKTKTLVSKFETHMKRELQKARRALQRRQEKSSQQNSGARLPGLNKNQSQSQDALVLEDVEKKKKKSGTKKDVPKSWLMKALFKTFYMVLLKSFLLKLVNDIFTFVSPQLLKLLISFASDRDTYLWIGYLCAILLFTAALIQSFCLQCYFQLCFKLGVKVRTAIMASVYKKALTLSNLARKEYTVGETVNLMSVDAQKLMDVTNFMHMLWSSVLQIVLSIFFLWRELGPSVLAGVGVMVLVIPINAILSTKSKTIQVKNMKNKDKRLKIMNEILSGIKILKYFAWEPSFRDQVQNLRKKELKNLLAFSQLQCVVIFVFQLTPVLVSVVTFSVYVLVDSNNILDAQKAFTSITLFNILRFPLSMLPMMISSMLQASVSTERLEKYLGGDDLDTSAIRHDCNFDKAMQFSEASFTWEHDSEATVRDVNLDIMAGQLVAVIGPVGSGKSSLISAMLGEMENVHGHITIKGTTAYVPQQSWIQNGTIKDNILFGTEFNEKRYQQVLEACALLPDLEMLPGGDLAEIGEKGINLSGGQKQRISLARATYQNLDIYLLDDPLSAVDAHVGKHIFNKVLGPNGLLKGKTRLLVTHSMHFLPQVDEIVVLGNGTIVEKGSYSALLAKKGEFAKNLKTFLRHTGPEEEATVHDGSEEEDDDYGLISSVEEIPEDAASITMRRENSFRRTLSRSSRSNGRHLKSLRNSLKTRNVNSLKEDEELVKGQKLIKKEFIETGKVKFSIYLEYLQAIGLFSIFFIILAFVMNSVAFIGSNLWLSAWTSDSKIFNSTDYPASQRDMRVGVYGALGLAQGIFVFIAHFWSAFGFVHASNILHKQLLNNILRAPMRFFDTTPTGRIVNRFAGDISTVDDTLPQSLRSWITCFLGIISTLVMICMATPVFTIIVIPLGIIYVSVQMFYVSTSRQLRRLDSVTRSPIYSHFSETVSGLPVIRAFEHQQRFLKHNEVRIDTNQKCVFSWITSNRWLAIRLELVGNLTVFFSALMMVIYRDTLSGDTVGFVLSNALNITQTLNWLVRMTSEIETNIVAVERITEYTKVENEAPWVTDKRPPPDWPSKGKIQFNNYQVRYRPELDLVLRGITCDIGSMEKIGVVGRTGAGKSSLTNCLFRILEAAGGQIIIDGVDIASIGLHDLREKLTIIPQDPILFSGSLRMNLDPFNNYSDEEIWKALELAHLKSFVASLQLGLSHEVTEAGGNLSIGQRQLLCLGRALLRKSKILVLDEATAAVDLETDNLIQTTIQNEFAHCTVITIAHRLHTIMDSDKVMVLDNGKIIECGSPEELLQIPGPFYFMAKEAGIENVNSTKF
T2 sequence (Q63120 whole entry): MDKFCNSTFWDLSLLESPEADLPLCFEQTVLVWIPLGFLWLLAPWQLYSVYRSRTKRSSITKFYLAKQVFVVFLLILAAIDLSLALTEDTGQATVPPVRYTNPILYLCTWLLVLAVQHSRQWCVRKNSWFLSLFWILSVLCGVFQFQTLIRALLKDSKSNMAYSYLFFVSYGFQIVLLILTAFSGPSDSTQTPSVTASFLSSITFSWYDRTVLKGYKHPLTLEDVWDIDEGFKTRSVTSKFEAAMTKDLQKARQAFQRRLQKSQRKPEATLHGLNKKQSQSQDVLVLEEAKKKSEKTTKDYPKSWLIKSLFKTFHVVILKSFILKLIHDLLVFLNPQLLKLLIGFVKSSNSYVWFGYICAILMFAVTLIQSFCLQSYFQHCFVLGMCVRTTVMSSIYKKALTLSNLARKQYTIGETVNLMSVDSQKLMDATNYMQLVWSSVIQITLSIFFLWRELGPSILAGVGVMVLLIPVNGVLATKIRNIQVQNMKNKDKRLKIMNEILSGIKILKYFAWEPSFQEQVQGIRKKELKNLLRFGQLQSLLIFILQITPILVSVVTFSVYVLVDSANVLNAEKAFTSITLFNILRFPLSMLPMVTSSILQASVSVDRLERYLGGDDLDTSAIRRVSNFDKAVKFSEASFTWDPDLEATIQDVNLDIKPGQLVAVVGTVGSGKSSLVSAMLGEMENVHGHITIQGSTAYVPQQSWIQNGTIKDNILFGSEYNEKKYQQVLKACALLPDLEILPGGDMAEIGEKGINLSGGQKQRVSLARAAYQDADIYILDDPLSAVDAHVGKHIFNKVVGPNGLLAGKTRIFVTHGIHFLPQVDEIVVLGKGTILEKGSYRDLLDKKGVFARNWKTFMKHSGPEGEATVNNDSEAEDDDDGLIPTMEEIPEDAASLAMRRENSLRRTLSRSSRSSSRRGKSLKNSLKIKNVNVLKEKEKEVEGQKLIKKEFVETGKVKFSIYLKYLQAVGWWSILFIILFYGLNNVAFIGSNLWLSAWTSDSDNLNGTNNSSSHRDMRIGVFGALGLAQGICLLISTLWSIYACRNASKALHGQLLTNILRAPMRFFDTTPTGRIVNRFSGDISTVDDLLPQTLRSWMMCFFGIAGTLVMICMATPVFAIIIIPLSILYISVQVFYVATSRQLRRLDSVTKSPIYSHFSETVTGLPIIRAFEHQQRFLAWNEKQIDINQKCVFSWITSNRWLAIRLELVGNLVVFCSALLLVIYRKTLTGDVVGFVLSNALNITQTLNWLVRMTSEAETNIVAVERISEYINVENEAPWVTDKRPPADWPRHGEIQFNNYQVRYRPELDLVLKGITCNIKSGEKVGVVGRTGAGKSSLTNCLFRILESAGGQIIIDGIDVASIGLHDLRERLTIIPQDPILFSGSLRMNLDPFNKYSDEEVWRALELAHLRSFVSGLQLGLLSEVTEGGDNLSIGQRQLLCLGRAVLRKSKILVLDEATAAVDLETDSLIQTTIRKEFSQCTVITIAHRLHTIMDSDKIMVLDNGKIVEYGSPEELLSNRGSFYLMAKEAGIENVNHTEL

CO[C@H]1CN(c2nc(-c3cnccn3)c(C(=O)O)s2)CC[C@H]1NC(=O)c1[nH]c(C)c(Cl)c1Cl
MIC (Haemophilus influenzae; [28]): 0.13 µg/mL (≈ 0.254 µM) | IC50 (DNA gyrase subunit B): < 10 nM | MIC (Streptococcus pneumoniae; [29]): 7 ng/mL (≈ 0.0137 µM) | MIC (Streptococcus pyogenes): 0.01 µg/mL (≈ 0.0196 µM) | MIC (Staphylococcus aureus [1]; [30]): 0.031 µg/mL (≈ 0.0606 µM) | MIC (Staphylococcus aureus [2]; [30]): 0.018 µg/mL (≈ 0.0352 µM) | MIC (Moraxella catarrhalis; [31]): 0.008 µg/mL (≈ 0.0156 µM) | MIC (Escherichia coli [3]; [32]): > 8 µg/mL | MIC (Escherichia coli [4]; [33]): 0.5 µg/mL (≈ 0.978 µM) | logD [5]: 1.2 | fraction unbound [6]: 0.039 | solubility [7]: 540 µM (≈ 276 µg/mL) | Ratio [8]: 0.46 | clearance [9]: 2.7 mL/min/kg | pKa [10]: 5.4 | fraction unbound [11]: 0.074 | fraction unbound [12]: 0.0715 | fraction unbound [13]: 0.13 | bioavailability [14]: 18% | clearance [15]: 0.73 mL/min/kg

CO[C@H]1CN(c2nc(-c3ncnn3C)c(C(=O)O)s2)CC[C@H]1NC(=O)c1[nH]c(C)c(Cl)c1Cl
deltalog10CFU (Staphylococcus aureus [16]): 1.54 | AUC [17]: 204 µg·h/mL | fAUC (Mus musculus): 19.8 µg·h/mL | MIC (Staphylococcus aureus [18]): 0.03 µg/mL (≈ 0.0583 µM) | EC50 [19]: 140 µM | IC50 [20]: > 200 µM | EC50 [21]: 110 µM | IC50 [22]: > 200 µM | MIC (Haemophilus influenzae; [28]): 0.12 µg/mL (≈ 0.233 µM) | IC50 (DNA gyrase subunit B): < 10 nM | MIC (Streptococcus pneumoniae; [29]): 7 ng/mL (≈ 0.0136 µM) | MIC (Streptococcus pyogenes): 0.016 µg/mL (≈ 0.0311 µM) | MIC (Staphylococcus aureus [1]; [30]): 0.063 µg/mL (≈ 0.122 µM) | MIC (Staphylococcus aureus [2]; [30]): 0.04 µg/mL (≈ 0.0778 µM) | MIC (Moraxella catarrhalis; [31]): 0.026 µg/mL (≈ 0.0505 µM) | MIC (Escherichia coli [3]; [32]): 32 µg/mL (≈ 62.2 µM) | MIC (Escherichia coli [4]; [33]): 0.46 µg/mL (≈ 0.894 µM) | logD [5]: 0.15 | fraction unbound [6]: 0.032 | solubility [7]: 630 µM (≈ 324 µg/mL) | Ratio [8]: 1.25 | clearance [9]: 17 mL/min/kg | pKa [10]: 4.5 | fraction unbound [11]: 0.097 | bioavailability [23]: 74% | clearance [24]: 7.4 mL/min/kg | fraction unbound [12]: 0.088 | bioavailability [25]: 65% | fraction unbound [13]: 0.2 | bioavailability [14]: 70% | clearance [15]: 1.6 mL/min/kg

CO[C@H]1CN(c2ncc(C(=O)O)s2)CC[C@H]1NC(=O)c1[nH]c(C)c(Cl)c1Cl
EC50 [19]: 71 µM | IC50 [20]: > 200 µM | EC50 [21]: 38 µM | IC50 [22]: > 200 µM | MIC (Haemophilus influenzae): 0.18 µg/mL (≈ 0.415 µM) | clearance [26]: 34 mL/min/kg | IC50 (DNA gyrase subunit B): < 10 nM | MIC (Streptococcus pneumoniae): 16 ng/mL (≈ 0.0369 µM) | MIC (Staphylococcus aureus [1]): 0.32 µg/mL (≈ 0.738 µM) | MIC (Staphylococcus aureus [2]): 0.5 µg/mL (≈ 1.15 µM) | MIC (Moraxella catarrhalis): 0.031 µg/mL (≈ 0.0715 µM) | MIC (Escherichia coli [3]): 64 µg/mL (≈ 148 µM) | MIC (Escherichia coli [4]): 0.18 µg/mL (≈ 0.415 µM) | fraction unbound [6]: 0.071 | Ratio [8]: 7 | clearance [9]: 52 mL/min/kg | pKa [10]: 3.6 | clearance [24]: 99 mL/min/kg | bioavailability [25]: 6.7% | fraction unbound [13]: 0.22 | clearance [15]: 26 mL/min/kg | clearance [27]: 9.1 mL/min/kg

COCC(COC)NC(=O)c1nc(N2CC[C@@H](NC(=O)c3[nH]c(C)c(Cl)c3Cl)[C@@H](OC)C2)sc1C(=O)O
deltalog10CFU (Staphylococcus aureus [16]): -0.16 | AUC [17]: 148 µg·h/mL | fAUC (Mus musculus): 6.26 µg·h/mL | MIC (Staphylococcus aureus [18]): 0.03 µg/mL (≈ 0.0519 µM) | EC50 [19]: > 200 µM | IC50 [20]: 200 µM | EC50 [21]: > 200 µM | IC50 [22]: 75 µM | MIC (Haemophilus influenzae; [28]): 0.1 µg/mL (≈ 0.173 µM) | clearance [26]: 13 mL/min/kg | IC50 (DNA gyrase subunit B): < 10 nM | MIC (Streptococcus pneumoniae; [29]): 16 ng/mL (≈ 0.0277 µM) | MIC (Streptococcus pyogenes): 0.016 µg/mL (≈ 0.0277 µM) | MIC (Staphylococcus aureus [1]; [30]): 0.05 µg/mL (≈ 0.0864 µM) | MIC (Staphylococcus aureus [2]; [30]): 0.049 µg/mL (≈ 0.0847 µM) | MIC (Moraxella catarrhalis; [31]): < 0.008 µg/mL | MIC (Escherichia coli [3]; [32]): 23 µg/mL (≈ 39.8 µM) | MIC (Escherichia coli [4]; [33]): 1.3 µg/mL (≈ 2.25 µM) | logD [5]: 1 | fraction unbound [6]: 0.021 | solubility [7]: 860 µM (≈ 497 µg/mL) | Ratio [8]: 2.3 | clearance [9]: 18 mL/min/kg | pKa [10]: 4.5 | fraction unbound [11]: 0.042 | bioavailability [23]: 25% | clearance [24]: 5.35 mL/min/kg | fraction unbound [12]: 0.038 | fraction unbound [13]: 0.12 | bioavailability [14]: 29% | clearance [15]: 1.6 mL/min/kg | clearance [27]: 3 mL/min/kg

Reference: ChEMBL document CHEMBL3352173, “Optimization of pyrrolamide topoisomerase II inhibitors toward identification of an antibacterial clinical candidate (AZD5099)” (J Med Chem, 2014)
